Calls of active or inactive are those of the source. No cut-off for these calls is given here.
Tests used:
[1] = target: Nuclear receptor subfamily 0 group B member 1 (Homo sapiens) (UniProt P51843); assay: Effect on DAX1(NR0B1) dependent reporter activity in HEK293 cells at 20 uM; type: cell-based
Method in brief: (§1)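 Specificity panel covering all 48 human nuclear receptors. HEK293 cells cotransfected with Gal4 DNA-binding domain–nuclear receptor fusions and a luciferase reporter. Compound tested at a single 20 μM concentration. Mean ± s.e.m., n=3.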

[2] = target: Peroxisome proliferator-activated receptor gamma (Homo sapiens) (UniProt P37231); assay: Effect on PPARG(NR1C3) dependent reporter activity in HEK293 cells at 20 uM; type: cell-based; method in brief: as §1
Chain of Peroxisome proliferator-activated receptor gamma (Homo sapiens) (P37231 whole entry): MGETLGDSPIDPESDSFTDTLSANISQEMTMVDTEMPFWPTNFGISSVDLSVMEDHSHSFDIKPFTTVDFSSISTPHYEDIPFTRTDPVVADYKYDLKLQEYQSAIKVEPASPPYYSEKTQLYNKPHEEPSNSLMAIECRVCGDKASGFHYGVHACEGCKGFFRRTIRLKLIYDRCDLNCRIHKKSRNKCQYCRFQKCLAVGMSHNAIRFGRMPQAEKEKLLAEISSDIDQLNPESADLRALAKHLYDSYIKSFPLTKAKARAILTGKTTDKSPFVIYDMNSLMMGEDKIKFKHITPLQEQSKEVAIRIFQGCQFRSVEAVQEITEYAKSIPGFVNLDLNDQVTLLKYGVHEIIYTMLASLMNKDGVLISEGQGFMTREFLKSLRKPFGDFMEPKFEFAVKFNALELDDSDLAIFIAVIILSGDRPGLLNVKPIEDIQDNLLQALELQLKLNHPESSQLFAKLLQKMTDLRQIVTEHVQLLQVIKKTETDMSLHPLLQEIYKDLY

[3] = target: Thyroid hormone receptor beta (Homo sapiens) (UniProt P10828); assay: Effect on THRB(NR1A2) dependent reporter activity in HEK293 cells at 20 uM; type: cell-based
Chain of Thyroid hormone receptor beta (Homo sapiens) (P10828 whole entry, the tested form may be a part): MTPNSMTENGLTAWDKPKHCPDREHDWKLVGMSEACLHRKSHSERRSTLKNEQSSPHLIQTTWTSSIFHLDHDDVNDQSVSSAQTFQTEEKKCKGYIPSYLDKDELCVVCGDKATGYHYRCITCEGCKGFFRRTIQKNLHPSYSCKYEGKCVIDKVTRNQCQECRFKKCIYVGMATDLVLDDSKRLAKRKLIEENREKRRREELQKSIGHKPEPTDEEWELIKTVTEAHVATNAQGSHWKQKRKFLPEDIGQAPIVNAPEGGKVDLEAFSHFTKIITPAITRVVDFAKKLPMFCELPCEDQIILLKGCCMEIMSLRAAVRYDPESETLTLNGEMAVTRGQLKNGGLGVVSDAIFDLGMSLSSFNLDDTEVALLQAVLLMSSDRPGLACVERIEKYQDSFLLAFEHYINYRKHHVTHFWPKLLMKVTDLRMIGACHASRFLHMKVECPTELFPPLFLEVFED
Method in brief: (§2)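 Cotransfection assay in HEK293 cells with Gal4 DNA-binding domain–nuclear receptor fusions, covering a panel of all 48 human nuclear receptors. Compounds were tested at 20 μM, with reporter luciferase as the read-out. Mean ± s.e.m., n=3.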

[4] = target: Vitamin D3 receptor (Homo sapiens) (UniProt P11473); assay: Effect on VDR(NR1I1) dependent reporter activity in HEK293 cells at 20 uM; type: cell-based; method in brief: as §2
[5] = target: Oxysterols receptor LXR-beta (Homo sapiens) (UniProt P55055); assay: Effect on LXRB(NR1H2) dependent reporter activity in HEK293 cells at 20 uM; type: cell-based; method in brief: as §1
Chain of Oxysterols receptor LXR-beta (Homo sapiens) (P55055 whole entry): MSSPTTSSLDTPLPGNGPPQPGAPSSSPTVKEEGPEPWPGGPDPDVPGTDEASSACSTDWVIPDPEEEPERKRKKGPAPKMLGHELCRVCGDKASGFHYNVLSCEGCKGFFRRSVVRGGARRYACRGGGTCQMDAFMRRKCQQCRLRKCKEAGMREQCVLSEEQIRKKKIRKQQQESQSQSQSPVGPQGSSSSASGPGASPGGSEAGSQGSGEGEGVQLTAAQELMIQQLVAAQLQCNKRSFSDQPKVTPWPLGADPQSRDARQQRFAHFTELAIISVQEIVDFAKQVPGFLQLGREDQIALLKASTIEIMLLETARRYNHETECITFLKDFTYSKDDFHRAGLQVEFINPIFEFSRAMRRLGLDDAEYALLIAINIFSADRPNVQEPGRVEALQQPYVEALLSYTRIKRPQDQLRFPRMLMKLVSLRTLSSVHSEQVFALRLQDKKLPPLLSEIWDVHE

[6] = target: Glucocorticoid receptor (Homo sapiens) (UniProt P04150); assay: Effect on GCR(NR3C1) dependent reporter activity in HEK293 cells at 20 uM; type: cell-based; method in brief: as §1
Chain of Glucocorticoid receptor (Homo sapiens) (P04150 whole entry): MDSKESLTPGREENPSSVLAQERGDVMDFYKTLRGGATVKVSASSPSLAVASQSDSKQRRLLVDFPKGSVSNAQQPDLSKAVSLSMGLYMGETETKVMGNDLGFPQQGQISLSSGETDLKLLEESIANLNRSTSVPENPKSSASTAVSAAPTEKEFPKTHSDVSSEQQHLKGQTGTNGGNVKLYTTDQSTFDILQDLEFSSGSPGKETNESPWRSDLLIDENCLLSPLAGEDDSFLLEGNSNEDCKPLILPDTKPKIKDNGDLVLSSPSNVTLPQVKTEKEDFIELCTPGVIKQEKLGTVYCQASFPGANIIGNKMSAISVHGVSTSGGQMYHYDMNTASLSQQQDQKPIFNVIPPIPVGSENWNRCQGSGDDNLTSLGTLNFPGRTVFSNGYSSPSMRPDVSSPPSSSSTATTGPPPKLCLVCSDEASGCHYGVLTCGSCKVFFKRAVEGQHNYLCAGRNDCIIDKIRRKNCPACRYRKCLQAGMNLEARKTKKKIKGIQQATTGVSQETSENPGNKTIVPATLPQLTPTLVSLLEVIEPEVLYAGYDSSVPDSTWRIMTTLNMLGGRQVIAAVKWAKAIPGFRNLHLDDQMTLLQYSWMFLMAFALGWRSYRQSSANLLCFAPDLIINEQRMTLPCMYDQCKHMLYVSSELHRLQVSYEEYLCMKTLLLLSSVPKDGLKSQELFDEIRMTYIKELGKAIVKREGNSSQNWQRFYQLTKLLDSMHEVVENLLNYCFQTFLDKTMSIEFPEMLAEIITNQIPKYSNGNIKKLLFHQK

Mus musculus [7] = assay: Decreased expression of REV-ERB responsive gene Serpine1 in mouse liver after 6 days at 100 mg/kg; type: functional, organism-based; design: dose 100 mg/kg
[8] = target: Nuclear receptor ROR-alpha (Homo sapiens) (UniProt P35398); assay: Effect on RORA(NR1F1) dependent reporter activity in HEK293 cells at 20 uM; type: cell-based; method in brief: as §1
Chain of Nuclear receptor ROR-alpha (Homo sapiens) (P35398 whole entry): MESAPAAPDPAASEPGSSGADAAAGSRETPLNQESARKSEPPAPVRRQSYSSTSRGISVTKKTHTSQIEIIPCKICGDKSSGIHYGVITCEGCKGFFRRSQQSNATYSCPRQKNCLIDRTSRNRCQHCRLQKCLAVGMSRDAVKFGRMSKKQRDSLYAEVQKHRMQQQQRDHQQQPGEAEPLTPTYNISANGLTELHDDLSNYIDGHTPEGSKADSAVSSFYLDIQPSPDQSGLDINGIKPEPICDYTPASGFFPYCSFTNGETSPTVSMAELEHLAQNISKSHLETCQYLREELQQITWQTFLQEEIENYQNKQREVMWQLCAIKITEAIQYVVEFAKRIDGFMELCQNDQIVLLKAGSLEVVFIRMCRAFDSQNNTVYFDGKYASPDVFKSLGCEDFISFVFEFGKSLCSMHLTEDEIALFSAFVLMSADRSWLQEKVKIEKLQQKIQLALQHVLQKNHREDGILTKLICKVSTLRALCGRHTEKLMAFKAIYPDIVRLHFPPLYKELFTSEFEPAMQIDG

[9] = target: Hepatocyte nuclear factor 4-alpha (Homo sapiens) (UniProt P41235); assay: Effect on HNF4A(NR2A1) dependent reporter activity in HEK293 cells at 20 uM; type: cell-based; method in brief: as §1
Chain of Hepatocyte nuclear factor 4-alpha (Homo sapiens) (P41235 whole entry): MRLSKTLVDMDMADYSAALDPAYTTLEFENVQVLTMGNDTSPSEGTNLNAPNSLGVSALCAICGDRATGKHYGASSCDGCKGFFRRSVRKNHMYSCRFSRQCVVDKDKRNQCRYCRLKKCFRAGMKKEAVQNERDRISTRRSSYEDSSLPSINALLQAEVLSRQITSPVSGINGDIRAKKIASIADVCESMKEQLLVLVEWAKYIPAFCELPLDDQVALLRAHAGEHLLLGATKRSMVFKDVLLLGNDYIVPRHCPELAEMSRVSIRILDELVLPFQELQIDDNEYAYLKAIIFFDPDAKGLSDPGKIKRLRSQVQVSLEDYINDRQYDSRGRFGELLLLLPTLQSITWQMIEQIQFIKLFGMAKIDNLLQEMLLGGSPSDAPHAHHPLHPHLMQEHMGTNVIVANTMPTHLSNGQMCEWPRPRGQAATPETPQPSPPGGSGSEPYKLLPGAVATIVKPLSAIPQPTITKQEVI

[10] = target: Retinoic acid receptor gamma (Homo sapiens) (UniProt P13631); assay: Effect on RARG(NR1B3) dependent reporter activity in HEK293 cells at 20 uM; type: cell-based; method in brief: as §1
[11] = Plasma concentration after 8 hours at 10mg/kg ip dose (10mg/ml suspension in 10%DMSO/10%Tween80); type: ADME, organism-based; conditions: mouse, read-out: Conc_plasma
Method in brief: (§3)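 Mice received a single 10 mg/kg i.p. dose as a 10 mg/ml suspension in DMSO/Tween80/water (10/10/80). Plasma was sampled at 1, 2, 4 and 8 h post-injection and drug concentration reported in μM. Mean ± s.e.m., n=3.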

[12] = target: Nuclear receptor subfamily 4immunitygroup A member 1 (Homo sapiens) (UniProt P22736); assay: Effect on GFRP1(NR4A1) dependent reporter activity in HEK293 cells at 20 uM; type: cell-based; method in brief: as §1
[13] = target: Nuclear receptor subfamily 6 group A member 1 (Homo sapiens) (UniProt Q15406); assay: Effect on GCNF(NR6A1) dependent reporter activity in HEK293 cells at 20 uM; type: cell-based; method in brief: as §1
[14] = target: Nuclear receptor ROR-gamma (Homo sapiens) (UniProt P51449); assay: Effect on RORG(NR1F3) dependent reporter activity in HEK293 cells at 20 uM; type: cell-based; method in brief: as §1
[15] = target: Retinoic acid receptor RXR-beta (Homo sapiens) (UniProt P28702); assay: Effect on RXRB(NR2B2) dependent reporter activity in HEK293 cells at 20 uM; type: cell-based; method in brief: as §1
Mus musculus [16] = assay: Decreased expression of REV-ERB responsive gene Srebf1 in mouse liver after 6 days at 100 mg/kg; type: functional, organism-based; design: dose 100 mg/kg
[17] = target: Peroxisome proliferator-activated receptor alpha (Homo sapiens) (UniProt Q07869); assay: Effect on PPARA(NR1C1) dependent reporter activity in HEK293 cells at 20 uM; type: cell-based; method in brief: as §1
Chain of Peroxisome proliferator-activated receptor alpha (Homo sapiens) (Q07869 whole entry): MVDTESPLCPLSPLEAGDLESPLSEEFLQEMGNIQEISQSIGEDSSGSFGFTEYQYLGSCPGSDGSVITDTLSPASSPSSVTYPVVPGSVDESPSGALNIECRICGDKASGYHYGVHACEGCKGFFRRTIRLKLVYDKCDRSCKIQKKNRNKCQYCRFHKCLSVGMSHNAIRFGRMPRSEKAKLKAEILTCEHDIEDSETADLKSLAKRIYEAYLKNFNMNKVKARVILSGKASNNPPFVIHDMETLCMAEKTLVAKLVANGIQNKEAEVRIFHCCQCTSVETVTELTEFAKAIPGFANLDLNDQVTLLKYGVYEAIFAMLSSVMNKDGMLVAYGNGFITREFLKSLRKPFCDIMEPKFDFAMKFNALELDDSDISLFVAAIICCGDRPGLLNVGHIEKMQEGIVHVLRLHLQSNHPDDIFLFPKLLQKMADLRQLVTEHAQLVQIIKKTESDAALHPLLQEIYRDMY

[18] = target: Nuclear receptor subfamily 4 group A member 2 (Homo sapiens) (UniProt P43354); assay: Effect on NURR1(NR4A2) dependent reporter activity in HEK293 cells at 20 uM; type: cell-based; method in brief: as §1
Chain of Nuclear receptor subfamily 4 group A member 2 (Homo sapiens) (P43354 whole entry): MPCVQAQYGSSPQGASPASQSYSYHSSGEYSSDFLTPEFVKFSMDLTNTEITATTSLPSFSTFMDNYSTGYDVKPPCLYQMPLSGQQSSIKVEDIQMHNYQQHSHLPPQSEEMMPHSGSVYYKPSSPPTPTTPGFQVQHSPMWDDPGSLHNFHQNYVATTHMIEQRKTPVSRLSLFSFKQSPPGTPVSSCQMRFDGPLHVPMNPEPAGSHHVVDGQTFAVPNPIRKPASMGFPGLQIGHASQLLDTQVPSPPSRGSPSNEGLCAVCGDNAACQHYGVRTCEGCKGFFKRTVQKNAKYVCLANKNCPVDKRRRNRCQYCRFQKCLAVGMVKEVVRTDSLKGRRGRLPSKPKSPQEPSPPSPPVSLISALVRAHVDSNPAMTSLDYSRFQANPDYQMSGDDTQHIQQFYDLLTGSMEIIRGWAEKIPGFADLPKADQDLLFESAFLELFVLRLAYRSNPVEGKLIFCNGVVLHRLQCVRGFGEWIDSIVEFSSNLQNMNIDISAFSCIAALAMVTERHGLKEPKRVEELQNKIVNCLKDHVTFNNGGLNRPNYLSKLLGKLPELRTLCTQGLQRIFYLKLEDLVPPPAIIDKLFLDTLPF

[19] = target: Retinoic acid receptor RXR-gamma (Homo sapiens) (UniProt P48443); assay: Effect on RXRG(NR2B3) dependent reporter activity in HEK293 cells at 20 uM; type: cell-based; method in brief: as §1
[20] = target: Nuclear receptor subfamily 1 group D member 1 (Homo sapiens) (UniProt P20393); assay: Recruitment of co-repressor NcoR1 to REV-ERB-alpha; type: functional
Chain of Nuclear receptor subfamily 1 group D member 1 (Homo sapiens) (P20393 whole entry): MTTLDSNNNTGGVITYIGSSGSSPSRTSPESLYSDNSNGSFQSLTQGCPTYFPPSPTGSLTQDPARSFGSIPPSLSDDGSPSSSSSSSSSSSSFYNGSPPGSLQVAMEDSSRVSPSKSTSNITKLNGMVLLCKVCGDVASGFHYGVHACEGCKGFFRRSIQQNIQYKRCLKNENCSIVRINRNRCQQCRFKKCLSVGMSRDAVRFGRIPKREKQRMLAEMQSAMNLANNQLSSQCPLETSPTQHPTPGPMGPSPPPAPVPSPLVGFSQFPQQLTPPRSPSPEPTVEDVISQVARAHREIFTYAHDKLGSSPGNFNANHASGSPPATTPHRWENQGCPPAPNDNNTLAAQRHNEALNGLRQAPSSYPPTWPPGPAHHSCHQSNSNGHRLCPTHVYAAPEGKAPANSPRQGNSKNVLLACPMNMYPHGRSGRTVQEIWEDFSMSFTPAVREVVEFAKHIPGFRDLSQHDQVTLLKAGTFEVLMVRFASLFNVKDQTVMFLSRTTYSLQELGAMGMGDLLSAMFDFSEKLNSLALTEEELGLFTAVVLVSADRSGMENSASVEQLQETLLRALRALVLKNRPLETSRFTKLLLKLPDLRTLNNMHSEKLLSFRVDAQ
Method in brief: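 Biochemical corepressor-interaction assay using Luminex bead technology, measuring compound-dependent recruitment of an NCoR CoRNR box peptide to REV-ERBα. Mean ± s.e.m., n=3.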

[21] = target: Nuclear receptor subfamily 2 group C member 1 (Homo sapiens) (UniProt P13056); assay: Effect on TR2(NR2C1) dependent reporter activity in HEK293 cells at 20 uM; type: cell-based; method in brief: as §2
Mus musculus [22] = assay: Change in plasma glucose in diet-induced obese mice over 30 days at 100 mg/kg ip; type: functional, organism-based; design: dose 100 mg/kg; conditions: C57BL/6
[23] = target: Steroid hormone receptor ERR2 (Homo sapiens) (UniProt O95718); assay: Effect on ERR2(NR3B2) dependent reporter activity in HEK293 cells at 20 uM; type: cell-based; method in brief: as §1
[24] = Brain concentration after 8 hours at 10mg/kg ip dose (10mg/ml suspension in 10%DMSO/10%Tween80); type: ADME, organism-based; conditions: mouse
Method in brief: (§4)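 Mice given a single 10mg/kg i.p. dose as a 10mg/ml suspension in 10/10/80 DMSO/Tween80/water. Brain levels (μM) measured at 2h and 8h post injection, with plasma sampled at 1, 2, 4 and 8h. Mean ± s.e.m., n=3.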

[25] = Plasma concentration after 1 hour at 10mg/kg ip dose (10mg/ml suspension in 10%DMSO/10%Tween80); type: ADME, organism-based; conditions: mouse, read-out: Conc_plasma; method in brief: as §3
[26] = Brain concentration after 2 hours at 10mg/kg ip dose (10mg/ml suspension in 10%DMSO/10%Tween80); type: ADME, organism-based; conditions: mouse, read-out: Conc_brain; method in brief: as §4
Mus musculus [27] = organism: Mus musculus; assay: Inhibition of circadian oscillations in SCN explants from Per2-luc transgenic mouse; type: functional, tissue-based

Compound | inhibition [1] | inhibition [2] | inhibition [3] | inhibition [4] | inhibition [5] | inhibition [6] | Reduced_Serpine1_gene_exp (Mus musculus [7]) | inhibition [8] | inhibition [9] | inhibition [10] | concentration at 8 h [11] [nM] | inhibition [12] | inhibition [13] | inhibition [14] | inhibition [15] | Reduced_Srebf1_gene_exp (Mus musculus [16]) | inhibition [17] | inhibition [18] | inhibition [19] | NcoR1_recruitment [20] | further results
CCOC(=O)N1CCC(CN(Cc2ccc(Cl)cc2)Cc2ccc([N+](=O)[O-])s2)C1 (stereo unspecified) [SR9009] | inactive | inactive | inactive | inactive | inactive | inactive | Active | inactive | inactive | inactive | 130 | inactive | inactive | inactive | inactive | Active | inactive | inactive | inactive | Dose-dependent effect | inhibition [21]: inactive; Plasma glucose (Mus musculus [22]): -19%; inhibition [23]: inactive; concentration at 8 h ([24]; brain, read-out: Conc_brain): 110 nM; concentration at 1 h [25]: 1400 nM
CCCCCNC(=O)N1CCC(CN(Cc2ccc(Cl)cc2)Cc2ccc([N+](=O)[O-])s2)C1 (stereo unspecified) [SR9011] | inactive | inactive | inactive | inactive | inactive | inactive | Active | inactive | inactive | inactive | 10 | inactive | inactive | inactive | inactive | Active | inactive | inactive | inactive | Dose-dependent effect | concentration at 2 h [26]: 240 nM; inhibition [21]: inactive; inhibition [23]: inactive; Reduced_circadian_oscillation (Mus musculus [27]): Active; Conc_brain ([24]; in vivo, 8 h): Not Detected; concentration at 1 h [25]: 1550 nM

From ChEMBL document CHEMBL1961794, “Regulation of circadian behaviour and metabolism by synthetic REV-ERB agonists” (Nature, 2012)
